Data set [1] deals with human coronavirus (HCoV) 229E. In words: cytopathic effect. The data set is classed as cell-based. Conditions: for inhibition at 25 µM: unidentified human coronavirus, MRC5, read-out: normalized inhibition % (25 μM); for inhibition of HCoV 229E in words: 25 μM, MRC5 cells. Summed up: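 MRC5 cells were seeded at 20,000 cells/well and grown overnight at 37 °C, 5% CO₂. Test compound diluted in assay medium was added, then HCoV 229E diluted in assay medium; final DMSO 0.5%. CPE was read by CellTiter Glo. Protection at each concentration was normalized to virus-only control. Screen at 25 μM; EC50 from full dose–response by four-parameter variable-slope nonlinear regression.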
For orientation: Damage to the host cells serves as the signal in cytopathic effect assays.

Data set [2] in a line: cytotoxicity toward MRC5 cells, same conditions without virus infection. Particulars: human. The data set is classed as cell-based. Summed up: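 Run in parallel with the antiviral CPE assay under identical conditions without virus infection. MRC5 cells were seeded at 20,000 cells/well and cultured overnight at 37 °C, 5% CO₂. Test compound diluted in assay medium was added; final DMSO 0.5%. Viability was read by CellTiter Glo. Single-point at 25 μM; CC50 by four-parameter log(inhibitor) vs response variable-slope regression.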

Take `CC(=O)OC[C@@]1(C)[C@H]2CC[C@@H]3CN(Cc4ccccc4)[C@@H](C4=CCOC4=O)C[C@H]3[C@]2(C)CC[C@H]1OC(C)=O` [4a, ((2R,4aS,6aS,7R,8R,10aS,10bR)-8-Acetoxy-3-benzyl-7,10a-dimethyl-2-(2-oxo-2,5-dihydrofuran-3-yl)tetradecahydrobenzo[f]isoquinolin-7-yl)methyl Acetate]: in data set [1], the inhibition at 25 µM was found to be 66.8%. Moreover, the cytotoxicity at 3 days, 25 µM in data set [2] came out at 15.5%.

Regarding `CC(=O)OC[C@@]1(C)[C@H]2CC[C@@H]3CN(Cc4ccc(Br)cc4)[C@@H](C4=CCOC4=O)C[C@H]3[C@]2(C)CC[C@H]1OC(C)=O` [4d, ((2R,4aS,6aS,7R,8R,10aS,10bR)-8-Acetoxy-3-(4-bromobenzyl)-7,10a-dimethyl-2-(2-oxo-2,5-dihydrofuran-3-yl)tetradecahydrobenzo[f]isoquinolin-7-yl)methyl Acetate], the inhibition at 25 µM in data set [1] amounted to 110%. Besides, the cytotoxicity at 3 days, 25 µM in data set [2] is -3%.

As to `CC(=O)OC[C@@]1(C)[C@H]2CC[C@@H]3CN(Cc4ccc(C(F)(F)F)cc4)[C@@H](C4=CCOC4=O)C[C@H]3[C@]2(C)CC[C@H]1OC(C)=O` [4h, ((2R,4aS,6aS,7R,8R,10aS,10bR)-8-Acetoxy-7,10a-dimethyl-2-(2-oxo-2,5-dihydrofuran-3-yl)-3-(4-(trifluoromethyl)benzyl)tetradecahydrobenzo[f]isoquinolin-7-yl)methyl Acetate], the inhibition at 25 µM in data set [1] is 119%. Besides, in data set [2], the cytotoxicity at 3 days, 25 µM is -5.4%.

With `CC(=O)OC[C@@]1(C)[C@H]2CC[C@@H]3CN(Cc4ccc(O)cc4)[C@@H](C4=CCOC4=O)C[C@H]3[C@]2(C)CC[C@H]1OC(C)=O` [4j, ((2R,4aS,6aS,7R,8R,10aS,10bR)-8-Acetoxy-3-(4-hydroxybenzyl)-7,10a-dimethyl-2-(2-oxo-2,5-dihydrofuran-3-yl)tetradecahydrobenzo[f]isoquinolin-7-yl)methyl Acetate], the inhibition at 25 µM in data set [1] was found to be 55.6%. Besides, the cytotoxicity at 3 days, 25 µM in data set [2] was -5.2%.

Turning to `CC(=O)OC[C@@]1(C)[C@H]2CC[C@@H]3CN(Cc4ccccc4F)[C@@H](C4=CCOC4=O)C[C@H]3[C@]2(C)CC[C@H]1OC(C)=O` [4l, ((2R,4aS,6aS,7R,8R,10aS,10bR)-8-Acetoxy-3-(2-fluorobenzyl)-7,10a-dimethyl-2-(2-oxo-2,5-dihydrofuran-3-yl)tetradecahydrobenzo[f]isoquinolin-7-yl)methyl Acetate], in data set [1], the inhibition at 25 µM was found to be 148%. Moreover, in data set [2], the CC50 at 3 days was above 100 µM and the cytotoxicity at 3 days, 25 µM is -19.5%.

Regarding `CC(=O)OC[C@@]1(C)[C@H]2CC[C@@H]3CN(Cc4cccc(Cl)c4)[C@@H](C4=CCOC4=O)C[C@H]3[C@]2(C)CC[C@H]1OC(C)=O` [4m, ((2R,4aS,6aS,7R,8R,10aS,10bR)-8-Acetoxy-3-(3-chlorobenzyl)-7,10a-dimethyl-2-(2-oxo-2,5-dihydrofuran-3-yl)tetradecahydrobenzo[f]isoquinolin-7-yl)methyl Acetate], the inhibition at 25 µM in data set [1] worked out at 130%. In data set [2], the CC50 at 3 days is above 100 µM and the cytotoxicity at 3 days, 25 µM is -13.2%.

In the case of `CC(=O)OC[C@@]1(C)[C@H]2CC[C@@H]3CN(Cc4ccc(F)c(Cl)c4)[C@@H](C4=CCOC4=O)C[C@H]3[C@]2(C)CC[C@H]1OC(C)=O` [4n, ((2R,4aS,6aS,7R,8R,10aS,10bR)-8-Acetoxy-3-(3-chloro-4-fluorobenzyl)-7,10a-dimethyl-2-(2-oxo-2,5-dihydrofuran-3-yl)tetradecahydrobenzo[f]isoquinolin-7-yl)methyl Acetate], in data set [1], the inhibition at 25 µM stood at 102%. Also, the cytotoxicity at 3 days, 25 µM in data set [2] is -4.9%.

Take `CC(=O)OC[C@@]1(C)[C@H]2CC[C@@H]3CN(Cc4ccco4)[C@@H](C4=CCOC4=O)C[C@H]3[C@]2(C)CC[C@H]1OC(C)=O` [4o, ((2R,4aS,6aS,7R,8R,10aS,10bR)-8-Acetoxy-3-(furan-2-ylmethyl)-7,10a-dimethyl-2-(2-oxo-2,5-dihydrofuran-3-yl)tetradecahydrobenzo[f]isoquinolin-7-yl)methyl Acetate]: in data set [1], the “inhibition of HCoV 229E in words” value is “weak inhibition effect” and the inhibition at 25 µM is 58.4%. The cytotoxicity at 3 days, 25 µM in data set [2] is -4.5%.

Regarding `CC(=O)OC[C@@]1(C)[C@H]2CC[C@@H]3CN(Cc4cccs4)[C@@H](C4=CCOC4=O)C[C@H]3[C@]2(C)CC[C@H]1OC(C)=O` [4p, ((2R,4aS,6aS,7R,8R,10aS,10bR)-8-Acetoxy-7,10a-dimethyl-2-(2-oxo-2,5-dihydrofuran-3-yl)-3-(thiophen-2-ylmethyl)tetradecahydrobenzo[f]isoquinolin-7-yl)methyl Acetate], in data set [1], the “inhibition of HCoV 229E in words” value is given as “weak inhibition effect” and the inhibition at 25 µM was 26.9%. Moreover, the cytotoxicity at 3 days, 25 µM in data set [2] came to 4.2%.

In the case of `CC(=O)OC[C@@]1(C)[C@H]2CC[C@@H]3CN(Cc4cccc5ccccc45)[C@@H](C4=CCOC4=O)C[C@H]3[C@]2(C)CC[C@H]1OC(C)=O` [4q, ((2R,4aS,6aS,7R,8R,10aS,10bR)-8-Acetoxy-7,10a-dimethyl-3-(naphthalen-1-ylmethyl)-2-(2-oxo-2,5-dihydrofuran-3-yl)tetradecahydrobenzo[f]isoquinolin-7-yl)methyl Acetate], in data set [1], the inhibition at 25 µM was 121%. For the same compound, the cytotoxicity at 3 days, 25 µM in data set [2] was -14.7%.

Take `CCCN1C[C@H]2CC[C@@H]3[C@](C)(COC(C)=O)[C@H](OC(C)=O)CC[C@@]3(C)[C@@H]2C[C@@H]1C1=CCOC1=O` [4r, ((2R,4aS,6aS,7R,8R,10aS,10bR)-8-Acetoxy-7,10a-dimethyl-2-(2-oxo-2,5-dihydrofuran-3-yl)-3-propyltetradecahydrobenzo[f]isoquinolin-7-yl)methyl Acetate]: the inhibition at 25 µM in data set [1] came to 51.4%. For the same compound, in data set [2], the cytotoxicity at 3 days, 25 µM was -5.6%.

As to `CC(=O)OC[C@@]1(C)[C@H]2CC[C@@H]3CN(CCC(C)C)[C@@H](C4=CCOC4=O)C[C@H]3[C@]2(C)CC[C@H]1OC(C)=O` [4v, ((2R,4aS,6aS,7R,8R,10aS,10bR)-8-Acetoxy-3-isopentyl-7,10a-dimethyl-2-(2-oxo-2,5-dihydrofuran-3-yl)tetradecahydrobenzo[f]isoquinolin-7-yl)methyl Acetate], the inhibition at 25 µM in data set [1] worked out at 102%. In addition, the cytotoxicity at 3 days, 25 µM in data set [2] amounted to 3.2%.

As to `CC(=O)OC[C@@]1(C)[C@H]2CC[C@@H]3CN(C4CCCC4)[C@@H](C4=CCOC4=O)C[C@H]3[C@]2(C)CC[C@H]1OC(C)=O` [4w, ((2R,4aS,6aS,7R,8R,10aS,10bR)-8-Acetoxy-3-cyclopentyl-7,10a-dimethyl-2-(2-oxo-2,5-dihydrofuran-3-yl)tetradecahydrobenzo[f]isoquinolin-7-yl)methyl Acetate], the inhibition at 25 µM in data set [1] came to 11.3%. Further, the cytotoxicity at 3 days, 25 µM in data set [2] is -4.5%.

On to `CC(=O)OC[C@@]1(C)[C@H]2CC[C@@H]3CN(C4CCCCCC4)[C@@H](C4=CCOC4=O)C[C@H]3[C@]2(C)CC[C@H]1OC(C)=O` [4y, ((2R,4aS,6aS,7R,8R,10aS,10bR)-8-Acetoxy-3-cycloheptyl-7,10a-dimethyl-2-(2-oxo-2,5-dihydrofuran-3-yl)tetradecahydrobenzo[f]isoquinolin-7-yl)methyl Acetate], for which, in data set [1], the inhibition at 25 µM came to 135%. Moreover, in data set [2], the CC50 at 3 days is above 100 µM and the cytotoxicity at 3 days, 25 µM was -18.2%.

Turning to `Cc1ccc(CN2C[C@H]3CC[C@@H]4[C@]5(C)COC(C)(C)O[C@@H]5CC[C@@]4(C)[C@@H]3C[C@@H]2C2=CCOC2=O)cc1` [9f, 3-((4aR,4bS,6aS,9R,10aR,10bS,12aR)-2,2,4a,10b-Tetramethyl-8-(4-methylbenzyl)tetradecahydro-4H-[1,3]dioxino[5′,4′:3,4]benzo[1,2-f]isoquinolin-9-yl)furan-2(5H)-one], in data set [1], the “inhibition of HCoV 229E in words” value is recorded as “good inhibition” and the inhibition at 25 µM turned out to be 100%. In data set [2], the CC50 at 3 days was above 100 µM and the cytotoxicity at 3 days, 25 µM is -1.6%.

Turning to `CC1(C)OC[C@@]2(C)[C@H]3CC[C@@H]4CN(Cc5ccc(C(C)(C)C)cc5)[C@@H](C5=CCOC5=O)C[C@H]4[C@]3(C)CC[C@H]2O1` [9g, 3-((4aR,4bS,6aS,9R,10aR,10bS,12aR)-8-(4-(tert-Butyl)benzyl)-2,2,4a,10b-tetramethyltetradecahydro-4H-[1,3]dioxino[5′,4′:3,4]benzo[1,2-f]isoquinolin-9-yl)furan-2(5H)-one], in data set [1], the inhibition at 25 µM is 103%. Besides, the cytotoxicity at 3 days, 25 µM in data set [2] was -0.2%.

On to `CC1(C)OC[C@@]2(C)[C@H]3CC[C@@H]4CN(Cc5ccc([N+](=O)[O-])cc5)[C@@H](C5=CCOC5=O)C[C@H]4[C@]3(C)CC[C@H]2O1` [9h, 3-((4aR,4bS,6aS,9R,10aR,10bS,12aR)-2,2,4a,10b-Tetramethyl-8-(4-nitrobenzyl)tetradecahydro-4H-[1,3]dioxino[5′,4′:3,4]benzo[1,2-f]isoquinolin-9-yl)furan-2(5H)-one], for which the inhibition at 25 µM in data set [1] came out at 102%. The cytotoxicity at 3 days, 25 µM in data set [2] was -4.7%.

Consider `C[C@@]12COCO[C@@H]1CC[C@]1(C)[C@@H]2CC[C@@H]2CN(Cc3cccs3)[C@@H](C3=CCOC3=O)C[C@H]21` [10d, 3-((4aR,4bS,6aS,9R,10aR,10bS,12aR)-4a,10b-Dimethyl-8-(thiophen-2-ylmethyl)tetradecahydro-4H-[1,3]dioxino[5′,4′:3,4]benzo[1,2-f]isoquinolin-9-yl)furan-2(5H)-one], for which, in data set [1], the inhibition at 25 µM was determined as 58.6%. Also, in data set [2], the cytotoxicity at 3 days, 25 µM was -13.4%.

In the case of `C[C@]1(CO)[C@H]2CC[C@@H]3CN(Cc4ccccc4)[C@@H](C4=CCOC4=O)C[C@H]3[C@]2(C)CC[C@H]1O` [11a, 3-((2R,4aS,6aS,7R,8R,10aS,10bR)-3-Benzyl-8-hydroxy-7-(hydroxymethyl)-7,10a-dimethyltetradecahydrobenzo[f]isoquinolin-2-yl)furan-2(5H)-one], the inhibition at 25 µM in data set [1] stood at 39.7%. The cytotoxicity at 3 days, 25 µM in data set [2] was -4.8%.

The inhibition is the drop in the measured response relative to a control, in per cent. By CC50 is commonly meant the concentration giving 50% cytotoxicity.

(Values after paper PMC9301648 (ACS Omega, 2022).)
